Source: ChEMBL document CHEMBL1687750, “Nonclinical pharmacokinetics of oseltamivir and oseltamivir carboxylate in the central nervous system” (Antimicrob Agents Chemother, 2009)

What was measured:
[1] = Cmax in perfused Sprague-Dawley rat cerebrospinal fluid at 30 mg/kg, iv; assay type: ADME, organism-based; design: dose 30 mg/kg, route intravenous
In short: (§1)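 Nonfasted adult rats received 30 mg/kg in aqueous 0.9% NaCl (pH 4.0) by slow tail-vein injection over 20–30 s. Groups were sampled at 5 min and 0.25, 0.5, 1, 2, 4 and 8 h, with 4–5 rats per time point, under terminal isoflurane. Blood was taken by heart puncture and CSF from the cisterna magna. Brains were homogenized either unperfused or after transcardial saline perfusion. Samples were assayed by LC-MS/MS, and pooled composite data were analyzed noncompartmentally.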

[2] = Permeability from […] of Spodoptera frugiperda Sf9 cells over expressing human BCRP1; assay type: ADME, cell-based
In short: (§2)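 Membrane vesicles (20–50 µg) from insect cells expressing recombinant human BCRP1, MRP1 or MRP3 were prewarmed at 37°C. They were incubated for 60 s at 37°C with 14C-oseltamivir (3.8 µM) or OC (3.1 µM), with or without 5 mM ATP, in sucrose/KNO3/Mg(NO3)2/HEPES-Tris pH 7.4. The reaction was stopped with ice-cold buffer containing taurocholate, followed by rapid nitrocellulose filtration and scintillation counting. Determinations were in triplicate.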

[3] = […] of Spodoptera frugiperda Sf9 cells over expressing human MRP1; assay type: ADME, cell-based; in short: as §2
[4] = Permeability from […] of Spodoptera frugiperda Sf9 cells over expressing human MRP3; assay type: ADME, cell-based; in short: as §2
[5] = Prodrug conversion in 42 days old male rat liver S9 fractions assessed as paranitrophenol generation rate assessed per mg of protein per min; assay type: ADME, subcellular, S9 fraction
In short: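 Control esterase activity was measured by incubating 100 µM p-nitrophenyl acetate (final) with 0.05 mg rat brain or liver S9 protein in 1.5 ml Tris-HCl pH 7.4 for 1 min at 37°C. Reactions were quenched with acetonitrile, and product was quantified by HPLC-UV against external standards. The no-protein blank rate was subtracted, and rate was expressed per mg protein per min.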

[6] = Prodrug conversion in 7 days old male rat brain S9 fractions assessed as paranitrophenol generation rate assessed per mg of protein per min; assay type: ADME, tissue-based
[7] = Cmax in non-perfused Sprague-Dawley rat plasma at 30 mg/kg, iv; assay type: ADME, organism-based; design: dose 30 mg/kg, route intravenous; in short: as §1
[8] = Cmax in non-perfused Sprague-Dawley rat cerebrospinal fluid at 30 mg/kg, iv; assay type: ADME, organism-based; design: dose 30 mg/kg, route intravenous; in short: as §1
[9] = Cmax in non-perfused Sprague-Dawley rat brain at 30 mg/kg, iv; assay type: ADME, organism-based; design: dose 30 mg/kg, route intravenous; in short: as §1
[10] = Cmax in perfused Sprague-Dawley rat plasma at 30 mg/kg, iv; assay type: ADME, organism-based; design: dose 30 mg/kg, route intravenous; in short: as §1
[11] = Cmax in perfused Sprague-Dawley rat brain at 30 mg/kg, iv; assay type: ADME, organism-based; design: dose 30 mg/kg, route intravenous; in short: as §1
[12] = Terminal half life in non-perfused Sprague-Dawley rat plasma at 30 mg/kg, iv; assay type: ADME, organism-based; design: dose 30 mg/kg, route intravenous; settings: read-out: beta t1/2 (converted)
In short: (§3)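 Nonfasted Sprague-Dawley rats given 30 mg/kg i.v. in 0.9% NaCl pH 4.0 by tail vein over 20–30 s. Terminal sampling under isoflurane at 5 min, 0.25, 0.5, 1, 2, 4 and 8 h (4–5 rats/time): plasma, CSF, and brain homogenate, with or without saline perfusion. LC-MS/MS. t1/2, Vss and ratios from noncompartmental analysis of pooled composite concentrations.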

[13] = Terminal half life in non-perfused Sprague-Dawley rat cerebrospinal fluid at 30 mg/kg, iv; assay type: ADME, organism-based; design: dose 30 mg/kg, route intravenous; settings: read-out: beta t1/2 (converted); in short: as §3
[14] = Terminal half life in non-perfused Sprague-Dawley rat brain at 30 mg/kg, iv; assay type: ADME, organism-based; design: dose 30 mg/kg, route intravenous; settings: read-out: beta t1/2 (converted); in short: as §3
[15] = Terminal half life in perfused Sprague-Dawley rat plasma at 30 mg/kg, iv; assay type: ADME, organism-based; design: dose 30 mg/kg, route intravenous; settings: read-out: beta t1/2 (converted); in short: as §3
[16] = Terminal half life in perfused Sprague-Dawley rat cerebrospinal fluid at 30 mg/kg, iv; assay type: ADME, organism-based; design: dose 30 mg/kg, route intravenous; settings: read-out: beta t1/2 (converted); in short: as §3
[17] = Terminal half life in perfused Sprague-Dawley rat brain at 30 mg/kg, iv; assay type: ADME, organism-based; design: dose 30 mg/kg, route intravenous; settings: read-out: beta t1/2 (converted); in short: as §3
[18] = Cmax in perfused Sprague-Dawley rat plasma at 1000 mg/kg, po; assay type: ADME, organism-based; design: dose 1000 mg/kg, route oral
In short: (§4)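 Oseltamivir phosphate was given by oral gavage at 1,000 mg/kg free base. Sampling was at 1, 2, 4, 6 and 8 h, with 4 rats per time point, under terminal isoflurane. Blood was taken by cardiac puncture and CSF from the cisterna magna. Brains were perfused transcardially with saline before homogenization. Samples were quantified by LC-MS/MS, with noncompartmental analysis of pooled composite data giving AUC0-8 h and concentration ratios.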

[19] = Cmax in perfused Sprague-Dawley rat cerebrospinal fluid at 1000 mg/kg, po; assay type: ADME, organism-based; design: dose 1000 mg/kg, route oral; in short: as §4
[20] = Cmax in perfused Sprague-Dawley rat brain at 1000 mg/kg, po; assay type: ADME, organism-based; design: dose 1000 mg/kg, route oral; in short: as §4
[21] = AUC (0 to 8 hrs) ratio in brain to plasma in perfused Sprague-Dawley rat at 1000 mg/kg, po; assay type: ADME, organism-based; design: dose 1000 mg/kg, route oral; settings: brain and plasma, read-out: Ratio AUC; in short: as §4
[22] = AUC (0 to 8 hrs) ratio in cerebrospinal fluid to brain in perfused Sprague-Dawley rat at 1000 mg/kg, po; assay type: ADME, organism-based; design: dose 1000 mg/kg, route oral; settings: in vivo; in short: as §4
Brain [23] = assay: Ratio of AUC (0 to infinity) after iv dose to AUC (0 to 8 hrs) after po dose in perfused Sprague-Dawley rat brain at 1000 mg/kg; assay type: ADME, organism-based; design: dose 1000 mg/kg, route oral; settings: in vivo
In short: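 Sprague-Dawley rats, nonfasted. i.v.: 30 mg/kg in 0.9% NaCl pH 4.0, slow tail-vein injection, sampled at 5 min and 0.25–8 h. Oral gavage: 1,000 mg/kg free base, sampled 1–8 h. Four or five rats per time point, with cardiac blood and cisterna magna CSF. Brains taken with or without saline transcardial perfusion (oral study perfused). LC-MS/MS. AUC by noncompartmental analysis of pooled composite data.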

[24] = AUC (0 to 8 hrs) ratio in cerebrospinal fluid to plasma in perfused Sprague-Dawley rat at 1000 mg/kg, po; assay type: ADME, organism-based; design: dose 1000 mg/kg, route oral; settings: cerebrospinal fluid and plasma, read-out: Ratio AUC; in short: as §4
Brain [25] = assay: AUC (0 to 8 hrs) after iv dose in perfused Sprague-Dawley rat brain at 30 mg/kg; settings: in vivo
Plasma [26] = assay: AUC (0 to 8 hrs) after iv dose in perfused Sprague-Dawley rat plasma at 30 mg/kg; settings: in vivo
Plasma [27] = assay: AUC (0 to 8 hrs) after po dose in perfused Sprague-Dawley rat plasma at 1000 mg/kg; settings: in vivo
Brain [28] = assay: AUC (0 to 8 hrs) after iv dose in non-perfused Sprague-Dawley rat brain at 30 mg/kg; settings: in vivo
Cerebrospinal fluid [29] = assay: AUC (0 to 8 hrs) after iv dose in perfused Sprague-Dawley rat cerebrospinal fluid at 30 mg/kg; settings: in vivo
Cerebrospinal fluid [30] = assay: AUC (0 to 8 hrs) after po dose in perfused Sprague-Dawley rat cerebrospinal fluid at 1000 mg/kg; settings: in vivo
Cerebrospinal fluid [31] = assay: AUC (0 to 8 hrs) after iv dose in non-perfused Sprague-Dawley rat cerebrospinal fluid at 30 mg/kg; settings: in vivo
[32] = Cmax ratio in cerebrospinal fluid to plasma in perfused Sprague-Dawley rat at 30 mg/kg, iv; assay type: ADME, organism-based, CSF/Plasma; design: dose 30 mg/kg, route intravenous; settings: cerebrospinal fluid and plasma; in short: as §1
[33] = Cmax in non-perfused Sprague-Dawley rat brain at 30 mg/kg, iv after 0.25 hrs; assay type: ADME, organism-based; design: dose 30 mg/kg, route intravenous; in short: as §1
[34] = AUC ratio in brain to plasma in non-perfused Sprague-Dawley rat at 30 mg/kg, iv; assay type: ADME, organism-based; design: dose 30 mg/kg, route intravenous; settings: brain and plasma, read-out: Ratio AUC; in short: as §1

Cmax [1] [µg/mL] | permeability [2] | permeability [3] | permeability [4] | Cmax [7] [µg/mL] | Cmax [8] [µg/mL] | Cmax [9] [ng/g] | Cmax [10] [µg/mL] | Cmax [11] [ng/g] | half-life [12] [h] | half-life [13] [h] | half-life [14] [h] | half-life [15] [h] | half-life [16] [h] | half-life [17] [h] | Cmax [18] [µg/mL] | Cmax [19] [µg/mL] | Cmax [20] [ng/g] | Kp [21] | Ratio AUC [22] | SMILES | further results
0.921 | impermeable | impermeable | impermeable | 12 | 0.897 | 712 | 12.5 | 491 | 1.35 | 0.813 | 2.45 | 1.59 | 0.812 | 1.51 | 16.3 | 1.12 | 2310 | 0.12 | 0.55 | CCOC(=O)C1=C[C@@H](OC(CC)CC)[C@H](NC(C)=O)[C@@H](N)C1 [OSELTAMIVIR] | Activity [5]: 1446 nmol; Activity [6]: 80 nmol; AUC (Brain [23]): 13600 ng·h/g; Kp [24]: 0.07; AUC (Brain [25]): 1160; AUC (Plasma [26]): 5330; AUC (Plasma [27]): 107000; AUC (Brain [28]): 1310; AUC (Cerebrospinal fluid [29]): 472; AUC (Cerebrospinal fluid [30]): 7470; AUC (Cerebrospinal fluid [31]): 450
0.249 | impermeable | impermeable | impermeable | 72.3 | 0.227 | 1710 | 86.3 | 605 | 1.64 | 0.342 | 0.379 | 1.69 | 0.382 | 0.478 | 49.7 | 0.363 | 641 | 0.01 | 0.64 | CCC(CC)O[C@@H]1C=C(C(=O)O)C[C@H](N)[C@H]1NC(C)=O [OSELTAMIVIR CARBOXYLATE] | Kp [32]: 0.003; Ratio AUC (Brain [23]): 3450; Cmax [33]: 164 ng/g; Kp [34]: 0.01; Kp [24]: 0.007; AUC (Brain [25]): 305; AUC (Plasma [26]): 33800; AUC (Plasma [27]): 286000; AUC (Brain [28]): 687; AUC (Cerebrospinal fluid [29]): 137; AUC (Cerebrospinal fluid [30]): 1940; AUC (Cerebrospinal fluid [31]): 128
